Results as given in ChEMBL document CHEMBL4680178, “Design, synthesis and biological evaluation of new ganglioside GM3 analogues as potential agents for cancer therapy” (Eur J Med Chem, 2020).
The source made the active and inactive calls. The rule behind the calls is not given here.

Tests used:
Format in all cases: functional, cell-based
HCT-116 = test: Antiproliferative activity against human HCT-116 cells assessed as inhibition of cell growth after 48 hrs by MTT assay; conditions: HCT-116, 48 h
How it was run: (§1)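 Cells grown in RPMI-1640 with 10% heat-inactivated FBS at 37 °C, 5% CO2, seeded at 8×10^3/well, treated 48 h with compound at 20, 200, 400, 1000 μM or DMSO vehicle. MTT (5 mg/mL solution) added for 4 h at 37 °C; absorbance read at 570 nm. IC50 from three independent experiments, mean ± SD.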

B16 = test: Antimigratory activity against mouse B16 cells assessed as inhibition of cell migration at 6.25 to 25 uM measured after 24 hrs by scratch wound healing assay; conditions: dose 6.25-25 µM
How it was run: (§2)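 Near-confluent monolayers (1.5×10^5 cells per well, RPMI-1640 + 10% FBS) scratched with a pipette tip, washed twice with serum-free RPMI-1640, then exposed to compound in fresh FBS-containing medium (DMSO solvent control) for 24 h. Wounds photographed by inverted microscopy; migration expressed as wound width at 24 h / wound width at 0 h (%). Triplicate.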

K562 = test: Antiproliferative activity against human K562 cells assessed as inhibition of cell growth after 48 hrs by MTT assay; conditions: K562, 48 h; how it was run: as §1
B16-F10 = test: Antimigratory activity against mouse B16-F10 cells assessed as inhibition of cell migration at 6.25 to 25 uM measured after 24 hrs by scratch wound healing assay; conditions: dose 6.25-25 µM; how it was run: as §2

SMILES	IC50 (HCT-116) [µM]	inhibition (B16)	IC50 (K562) [µM]	inhibition (B16-F10)
CCCCCCCCCCCCC/C=C/[C@@H](O)[C@H](CO[C@@H]1O[C@H](CO)[C@@H](O[C@@H]2O[C@H](CO[C@]3(C(=O)O)C[C@H](O)[C@@H](NC(C)=O)[C@H]([C@H](O)[C@H](O)CO)O3)[C@H](O)[C@H](O)[C@H]2O)[C@H](O)[C@H]1O)NC(=O)CCCCCCCCCCCCCCCCC	201	Active	201	Active
CCCCCCCCCCCCC/C=C/[C@@H](O)[C@@H](N)CO[C@@H]1O[C@H](CO)[C@@H](O[C@@H]2O[C@H](CO[C@]3(C(=O)O)C[C@H](O)[C@@H](NC(C)=O)[C@H]([C@H](O)[C@H](O)CO)O3)[C@H](O)[C@H](O)[C@H]2O)[C@H](O)[C@H]1O	150	Active	149	Active
